Measured values gathered from unrelated publications.

Compound | test system | conditions | measurement | value
CC(C)C[C@@H]1NC(=O)[C@H](C)NC(=O)[C@H](Cc2ccccc2)NCC2=CC=C(CN(C)C1=O)O2 | PAMPA | 100 µM, 17 h, pH 6.4 | Papp | 1.9 ×10⁻⁶ cm/s
CC(C)Cc1ccc(C(C)C(=O)O)cc1 (stereo not drawn) | PAMPA-BBB | pH 7.4 | Papp | 11.6 ×10⁻⁶ cm/s
CC(C)NCC(O)COc1cccc2ccccc12 (stereo not drawn) | PAMPA | 40 µM, 5 h, pH 7.4 | Papp | 14.3 ×10⁻⁶ cm/s
Cc1c(C(=O)O)ccc2c3n(nc12)[C@@H]1[C@H](C3)N(CC2CC2)[C@@]2(C(=O)Nc3cc(Cl)ccc32)[C@H]1c1cccc(Cl)c1F | female minipig, plasma | oral, 2 mg/kg | Cmax | 900 nM
CCCCCCCc1[nH]c2ccccc2c(=O)c1O | PAMPA | 40 µM, 5 h, pH 7.4 | Papp | 1.2 to 4 ×10⁻⁶ cm/s
O=[N+]([O-])c1ccc2c(c1)S(=O)(=O)C=C2 | PAMPA-BBB | pH 7.4 | Papp | 3.98 ×10⁻⁶ cm/s
N#C[C@@]12C[C@@H]1[C@@H](n1cnc3c(N[C@@H](C4CCC4)C4CC4)nc(I)nc31)[C@H](O)[C@@H]2O | male Wistar rat, plasma | oral, 10 mg/kg | AUC(0-inf) | 349 ng·h/mL
CC(C)C[C@@H]1NC(=O)CN(C)C(=O)[C@H](Cc2ccccc2)NCC2=CC=C(CNC1=O)O2 | PAMPA | 100 µM, 17 h, pH 6.4 | Papp | 1.3 ×10⁻⁶ cm/s
O=C1CC[C@H](N2Cc3cc(N4CCN(CC5CCN(c6ccc([C@@H]7c8ccc(O)cc8CC[C@@H]7c7ccccc7)cc6)CC5)CC4)ccc3C2=O)C(=O)N1 | female Sprague-Dawley rat, plasma | intravenous, 5 mg/kg, fed | AUC(0-inf) | 11600 ng·h/mL
